Experiments:
Assay type in all cases: functional
Rattus norvegicus [1] = assay: Maximum fall in blood pressure was evaluated at an oral dose of 0.3 mg/kg in (SHR) spontaneous hypertensive rats
Procedure, shortened: (§1)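 Conscious spontaneously hypertensive rats (Okamoto-derived, 14–24 weeks old; systolic pressure >180 mmHg counted as hypertensive), six or more per dose level. Given orally by dosing needle into the esophagus as solution or suspension in 1% w/v methylcellulose. Systolic pressure read by tail cuff, each reading the mean of at least six recordings, taken before dosing and at intervals up to 6 h; maximum fall recorded.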

Rattus norvegicus [2] = assay: Maximum fall in blood pressure was evaluated at an oral dose of 1.0 mg/kg in (SHR) spontaneous hypertensive rats; procedure, shortened: as §1
Rattus norvegicus [3] = assay: Maximum fall in blood pressure was evaluated at an oral dose of 0.1 mg/kg in (SHR) spontaneous hypertensive rats; procedure, shortened: as §1
Rattus norvegicus [4] = assay: Maximum fall in blood pressure was evaluated at an oral dose of 10.0 mg/kg in (SHR) spontaneous hypertensive rats; procedure, shortened: as §1
Rattus norvegicus [5] = assay: Maximum fall in blood pressure was evaluated at an oral dose of 10 mg/kg in (SHR) spontaneous hypertensive rats; procedure, shortened: as §1
Rattus norvegicus [6] = assay: Maximum fall in blood pressure was evaluated at an oral dose of 3.0 mg/kg in (SHR) spontaneous hypertensive rats; procedure, shortened: as §1
Rattus norvegicus [7] = assay: Maximum fall in blood pressure was evaluated at an oral dose of 0.03 mg/kg in (SHR) spontaneous hypertensive rats; procedure, shortened: as §1

Row | Structure (SMILES) | Max fall in blood pressure (Rattus norvegicus [1]) [%] | Max fall in blood pressure (Rattus norvegicus [2]) [%] | further results
1 | CC1(C)C=C(N2CCCC2=O)c2cc(C#N)ccc2O1 | 47 |  | 
2 | CC1(C)Oc2ccc(C#N)cc2C(N2CCSC2=O)[C@@H]1O (stereo partly specified) | 27 | 30 | 
3 | CC1(C)Oc2ccc(C#N)cc2C(N2CCNCC2=O)[C@@H]1O (stereo partly specified) | 53 |  | Max fall in blood pressure (Rattus norvegicus [3]): 28%
4 | CC1(C)Oc2ccc(C#N)cc2C(N2CCCCCC2=O)[C@@H]1O (stereo partly specified) |  | 10 | 
5 | CC1(C)Oc2ccc(C=O)cc2C(N2CCCC2=O)[C@@H]1O (stereo partly specified) |  |  | Max fall in blood pressure (Rattus norvegicus [4]): 25%
6 | CC1(C)Oc2c(cccc2[N+](=O)[O-])C(N2CCCC2=O)[C@@H]1O (stereo partly specified) |  | 7 | 
7 | CC1(C)C=C(N2CCCCC2=O)c2cc(C#N)ccc2O1 | 25 | 55 | 
8 | CC(=O)Nc1cc2c(cc1[N+](=O)[O-])C(N1CCCC1=O)[C@H](O)C(C)(C)O2 (stereo partly specified) | 62 |  | Max fall in blood pressure (Rattus norvegicus [3]): 37%
9 | CC1(C)Oc2ccc(C#N)cc2C(N2CC[N+](C)(C)CC2=O)[C@@H]1O.[I-] (stereo partly specified) |  | 9 | 
10 | COC(=O)c1ccc2c(c1)C(N1CCCCC1=O)[C@H](O)C(C)(C)O2 (stereo partly specified) | 13 | 42 | 
11 | CC1(C)Oc2ccc(C#N)cc2C(N2CCCC2)[C@@H]1O (stereo partly specified) | 21 | 29 | Max fall in blood pressure (Rattus norvegicus [3]): 8%
12 | CC1(C)Oc2ccc(C#N)cc2C(N2CCCC2=O)[C@@H]1OC=O (stereo partly specified) | 31 | 36 | 
13 | CC1Oc2ccc([N+](=O)[O-])cc2C(N2CCCC2=O)[C@@H]1O (stereo partly specified) |  |  | Max fall in blood pressure (Rattus norvegicus [4]): 34%
14 | CC(=O)c1ccc2c(c1)C(N1CCCCC1=O)[C@H](O)C(C)(C)O2 (stereo partly specified) | 29 | 66 | 
15 | CC1(C)Oc2ccc(C#N)cc2C(N2CCCCCCC2=O)[C@@H]1O (stereo partly specified) |  |  | Max fall in blood pressure (Rattus norvegicus [4]): 11%
16 | CC1(C)Oc2ccc(C#N)cc2C(N2CCSCC2=O)[C@@H]1O (stereo partly specified) |  | 9 | Max fall in blood pressure (Rattus norvegicus [5]): 12%
17 | CC1(C)CC(N2CCCC2=O)c2cc(C#N)ccc2O1 (stereo unspecified) |  | 15 | Max fall in blood pressure (Rattus norvegicus [6]): 45%
18 | CC1(C)Oc2ccc(C#N)cc2C(N2OCCC2=O)[C@@H]1O (stereo partly specified) |  |  | Max fall in blood pressure (Rattus norvegicus [4]): 19%
19 | CC1(C)Oc2ccc(Cl)cc2C(N2CCCC2=O)[C@@H]1O (stereo partly specified) |  | 8 | Max fall in blood pressure (Rattus norvegicus [5]): 37%
20 | CC1(C)Oc2ccc([N+](=O)[O-])cc2C(N2CCCC2=O)[C@@H]1O (stereo partly specified) | 27 | 63 | 
21 | CC(=O)c1ccc2c(c1)C(N1CCCC1=O)[C@H](O)C(C)(C)O2 (stereo partly specified) | 33 | 56 | 
22 | COC(=O)c1ccc2c(c1)C(N1CCCC1=O)[C@H](O)C(C)(C)O2 (stereo partly specified) | 11 | 20 | Max fall in blood pressure (Rattus norvegicus [5]): 44%
23 | CC1(C)Oc2cc([N+](=O)[O-])c(N)cc2C(N2CCCC2=O)[C@@H]1O (stereo partly specified) |  | 25 | 
24 | CC1(C)Oc2ccc(C#N)cc2C(N2CCCCC2=O)[C@@H]1O (stereo partly specified) | 49 | 59 | Max fall in blood pressure (Rattus norvegicus [3]): 46%; Max fall in blood pressure (Rattus norvegicus [7]): 27%
25 | CC(=O)c1ccc2c(c1)C(N1CCCC1=O)=CC(C)(C)O2 |  | 48 | 

Row | Structure (SMILES) | Max fall in blood pressure (Rattus norvegicus [1]) [%] | Max fall in blood pressure (Rattus norvegicus [2]) [%] | further results
26 | CC1(C)Oc2ccc(C#N)cc2C(N2CCCC2=O)[C@@H]1O (stereo partly specified) | 39 | 47 | Max fall in blood pressure (Rattus norvegicus [3]): 13%
27 | CC(=O)c1ccc2c(c1)C(N1CCN(C(=O)c3ccc(F)cc3)CC1=O)[C@H](O)C(C)(C)O2 (stereo partly specified) |  |  | Max fall in blood pressure (Rattus norvegicus [4]): 16%
28 | CC1(C)Oc2ccc(C#N)cc2C(N2CCN(Cc3ccccc3)CC2=O)[C@@H]1O (stereo partly specified) | 26 | 35 | Max fall in blood pressure (Rattus norvegicus [3]): 10%
29 | CC1(C)C=C(N2CCSC2=O)c2cc(C#N)ccc2O1 | 9 | 27 | 
30 | CC(=O)Nc1cc2c(cc1[N+](=O)[O-])OC(C)(C)[C@@H](O)C2N1CCCC1=O (stereo partly specified) |  | 3 | Max fall in blood pressure (Rattus norvegicus [6]): 14%
31 | CN1CCCN(C2=CC(C)(C)Oc3ccc(C#N)cc32)C1=O |  | 29 | 
32 | CC1(C)C=C(N2CCCCCC2=O)c2cc(C#N)ccc2O1 |  | 15 | Max fall in blood pressure (Rattus norvegicus [5]): 36%
33 | CC1(C)Oc2ccc(C#N)cc2C(N2CCOCC2=O)[C@@H]1O (stereo partly specified) | 26 | 27 | 
34 | CC1(C)C=C(N2CCCC2=O)c2cc([N+](=O)[O-])ccc2O1 |  | 68 | 
35 | CC1(C)Oc2ccccc2C(N2CCCC2=O)[C@@H]1O (stereo partly specified) |  |  | Max fall in blood pressure (Rattus norvegicus [5]): 9%
36 | CC1(C)Oc2cc([N+](=O)[O-])ccc2C(N2CCCC2=O)[C@@H]1O (stereo partly specified) | 12 | 56 | Max fall in blood pressure (Rattus norvegicus [5]): 68%
37 | CC(=O)N1CCN(C2c3cc(C#N)ccc3OC(C)(C)[C@H]2O)C(=O)C1 (stereo partly specified) |  | 17 | Max fall in blood pressure (Rattus norvegicus [6]): 23%
38 | CC1(C)Oc2ccc(C#N)cc2C(N2CCN(C(=O)c3ccco3)CC2=O)[C@@H]1O (stereo partly specified) |  | 15 | Max fall in blood pressure (Rattus norvegicus [6]): 43%
39 | CC1(C)Oc2ccc(C#N)cc2C(N2CCN(C(=O)c3ccccc3)CC2=O)[C@@H]1O (stereo partly specified) |  |  | Max fall in blood pressure (Rattus norvegicus [4]): 14%
40 | CN1CCCN(C2c3cc(C#N)ccc3OC(C)(C)[C@H]2O)C1=O (stereo partly specified) |  | 23 | 
41 | CCCCN1CCN(C2c3cc(C#N)ccc3OC(C)(C)[C@H]2O)C(=O)C1 (stereo partly specified) | 48 | 61 | Max fall in blood pressure (Rattus norvegicus [3]): 18%
42 | CC1(C)Oc2ccc(C#N)cc2C(N2CCOC2=O)[C@@H]1O (stereo partly specified) | 20 | 29 | 
43 | CC1(C)C=C(N2CCCC2=O)c2cc(Cl)ccc2O1 |  |  | Max fall in blood pressure (Rattus norvegicus [4]): 36%
44 | CC(=O)O[C@H]1C(N2CCCC2=O)c2cc(C#N)ccc2OC1(C)C (stereo partly specified) |  | 30 | Max fall in blood pressure (Rattus norvegicus [6]): 39%
45 | CC1(C)Oc2ccc(C#N)cc2C(N2CCCC2=S)[C@@H]1O (stereo partly specified) | 39 |  | Max fall in blood pressure (Rattus norvegicus [3]): 16%
46 | O=C1CCCN1C1c2cc([N+](=O)[O-])ccc2OC[C@H]1O (stereo partly specified) |  |  | Max fall in blood pressure (Rattus norvegicus [4]): 5%
47 | CN1CCN(C2c3cc(C#N)ccc3OC(C)(C)[C@H]2O)C(=O)C1 (stereo partly specified) | 37 |  | Max fall in blood pressure (Rattus norvegicus [3]): 20%
48 | CC1(C)Oc2ccc(C#N)cc2C(N2CCCC2=O)C1O (single isomer, unassigned) [CROMAKALIM] | 47 |  | Max fall in blood pressure (Rattus norvegicus [3]): 31%
49 | CC1(C)Oc2ccc(C#N)cc2[C@@H](N2CCCC2=O)[C@@H]1O (single isomer, unassigned) [LEVCROMAKALIM] |  | 23 | Max fall in blood pressure (Rattus norvegicus [4]): 46%
50 | COC(=O)C1=C(C)NC(C)=C(C(=O)OC)C1c1ccccc1[N+](=O)[O-] [NIFEDIPINE] |  | 13 | Max fall in blood pressure (Rattus norvegicus [6]): 27%; Max fall in blood pressure (Rattus norvegicus [4]): 36%
